Measured values as given in publication PMC12569033 (Nature Communications, 2025).
Entries after “also recorded” stand apart in the source; their conditions may differ.

Key:
dmIR wild-type (WT) = assay: Cell-based dmIR activation; set-up: species or system Drosophila melanogaster; details: 10 min; for dmIR autophosphorylation, in words / Efficacy (signal in amplitude) relative to DILP5: dose response Fig. 1a; for Efficacy (signal in amplitude) relative to DILP5: of the efficacy/maximum of DILP5; for dmIR WT autophosphorylation on stimulation, in words: 100 nM, Fig. 2f, g
[1] = target: near-full-length dmIR (residues 1–50, 151–1675, D1519N) (Drosophila melanogaster) (UniProt P09208); assay: cryo-EM structure
Drosophila S2 cells = details: single peptide applied to cultured Drosophila S2 cells; cited from earlier work
dmIR S820R = assay: dmIR autophosphorylation assay, S820R mutant; format: cell-based, Drosophila melanogaster; details: 100 nM DILP5, 10 min
How it was run: (§1)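 Full-length wDah dmIR with a C-terminal MYC tag, mutated by site-directed mutagenesis, was transiently transfected into 293FT cells. After 1 day, cells were serum-starved for 16–18 h, then exposed to 100 nM synthetic DILP for 10 min. Lysates were immunoblotted for pY1548/1549 and Myc, and pY signal was normalized to total dmIR relative to WT receiving the same treatment. Independent experiments were analysed by two-way ANOVA with Dunnett's test, mean ± sem.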

dmIR R848A = assay: dmIR autophosphorylation assay, R848A mutant; format: cell-based, Drosophila melanogaster; details: 100 nM ligand, 10 min
How it was run: (§2)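 Site-directed dmIR point mutants (C-terminal MYC tag) were transfected into 293FT cells alongside WT. After 1 day, cells were serum-starved 16–18 h, then treated 10 min with 100 nM DILP2 or DILP5. Lysates were blotted with anti-pY1150/1151 and anti-Myc. pY-dmIR was normalized to total dmIR and expressed relative to WT with the same ligand. Data are mean ± sem of ≥3 independent experiments, analysed by two-way ANOVA with Dunnett test versus WT.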

dmIR F1044A = assay: dmIR autophosphorylation assay, F1044A mutant; format: cell-based, Drosophila melanogaster; details: 100 nM ligand, 10 min
How it was run: as §2

dmIR Δ602–609 = assay: dmIR autophosphorylation assay, Δ602–609 mutant; format: cell-based, Drosophila melanogaster; details: Δ602–609, 100 nM DILP5, 10 min
How it was run: as §1

dmIR V889R = assay: dmIR autophosphorylation assay, V889R mutant; format: cell-based, Drosophila melanogaster; details: 100 nM DILP5, 10 min
How it was run: as §1

dmIR K1256A = assay: dmIR autophosphorylation assay, K1256A mutant; format: cell-based, Drosophila melanogaster; details: 100 nM ligand, 10 min
How it was run: as §1

[2] = test system: glycogen phosphorylase; sterile 20-like kinase; tramtrack; details: cited from earlier work
dmIR D1251R = assay: dmIR autophosphorylation assay, D1251R mutant; format: cell-based, Drosophila melanogaster; details: 100 nM ligand, 10 min
How it was run: as §1

dmIR Q1040A = assay: dmIR autophosphorylation assay, Q1040A mutant; format: cell-based, Drosophila melanogaster; details: 100 nM ligand, 10 min
How it was run: as §2

dmIR R657A = assay: dmIR autophosphorylation assay, R657A mutant; format: cell-based, Drosophila melanogaster; details: 100 nM DILP5, 10 min
How it was run: as §1

| Molecule | dmIR autophosphorylation, in words (Fig. 5f, g) (dmIR wild-type (WT); 1000 nM DILP1, 100 nM DILP5 or combination) | dmIR autophosphorylation, in words (dmIR wild-type (WT); 293FT) | Efficacy (signal in amplitude) relative to DILP5 (dmIR wild-type (WT); 293FT) | stoichiometry N (DILP5 molecules per dmIR dimer) [1] | Phosphorylation of Akt (pAkt), in words (Drosophila S2 cells) | Effect of receptor mutation on ligand-induced activation, in words (dmIR S820R) | Effect of receptor mutation on ligand-induced activation, in words (dmIR R848A) | Effect of receptor mutation on ligand-induced activation, in words (dmIR F1044A) | Effect of receptor mutation on ligand-induced activation, in words (dmIR Δ602–609) | dmIR WT autophosphorylation on stimulation, in words (dmIR wild-type (WT); 293FT) | Concentration at which saturation of dmIR autophosphorylation is observed (dmIR wild-type (WT); 293FT) [nM] | Effect of receptor mutation on ligand-induced activation, in words (dmIR V889R) | Effect of receptor mutation on ligand-induced activation, in words (dmIR K1256A) | Protein phosphorylation changes, in words [2] | Effect of receptor mutation on ligand-induced activation, in words (dmIR D1251R) | Effect of receptor mutation on ligand-induced activation, in words (dmIR Q1040A) | Effect of receptor mutation on ligand-induced activation, in words (dmIR R657A) |
| --- | --- | --- | --- | --- | --- | --- | --- | --- | --- | --- | --- | --- | --- | --- | --- | --- | --- |
| Drosophila insulin-like peptide 1 [DILP1] | lower levels of dmIR autophosphorylation compared to DILP5 | lowest level of dmIR autophosphorylation; also recorded: lowest efficacy in activating dmIR | about 50% |  |  |  |  |  |  |  |  |  |  |  |  |  |  |
| Drosophila insulin-like peptide 5 (DILP5) (ligand) |  |  |  | 3 |  |  |  |  |  |  |  |  |  |  |  |  |  |
| Drosophila insulin-like peptide 5 (peptide, UniProt Q7KUD5 23-108, looked up) Insulin-like peptide 5: ANSLRACGPALMDMLRVACPNGFNSMFAKRGTLGLFDYEDHLADLDSSESHHMNSLSSIRRDFRGVVDSCCRKSCSFSTLRAYCDS |  | increased dmIR autophosphorylation in a dose-dependent manner; also recorded: higher levels of dmIR autophosphorylation |  |  | robust and sustained phosphorylation of Akt (pAkt) | modest but statistically significant reduction in dmIR phosphorylation | reduced receptor autophosphorylation | reduced receptor autophosphorylation | impaired DILP5-induced activation of dmIR | significantly increased autophosphorylation of dmIR WT | 300 | modest but statistically significant reduction in dmIR phosphorylation | defects in DILP5- or DILP2-dependent dmIR activation | increases the phosphorylation of sterile 20-like kinase and tramtrack | defects in DILP5- or DILP2-dependent dmIR activation | reduced receptor autophosphorylation | impaired DILP5-induced activation of dmIR |
| Drosophila insulin-like peptide 2 (peptide, UniProt Q9VT51 27-137, looked up) Insulin-like peptide 2: TLCSEKLNEVLSMVCEEYNPVIPHKRAMPGADSDLDALNPLQFVQEFEEEDNSISEPLRSALFPGSYLGGVLNSLAEVRRRTRQRQGIVERCCKKSCDMKALREYCSVVRN |  | less effective than DILP5 | approximately 75% |  | only stimulates an early spike of pAkt |  | reduced receptor autophosphorylation | reduced receptor autophosphorylation |  | significantly increased autophosphorylation of dmIR WT |  |  | defects in DILP5- or DILP2-dependent dmIR activation | represses the phosphorylation of glycogen phosphorylase | defects in DILP5- or DILP2-dependent dmIR activation | reduced receptor autophosphorylation |  |
